Experimental data taken from ChEMBL document CHEMBL4350958, “Rational Design of Short Peptide Variants by Using Kunitzin-RE, an Amphibian-Derived Bioactivity Peptide, for Acquired Potent Broad-Spectrum Antimicrobial and Improved Therapeutic Potential of Commensalism Coinfection of Pathogens” (J Med Chem, 2019).
The source made the active and inactive calls. The calls are words filed in the database; no cut-off is given here.

How the values were obtained:
Escherichia coli [1] = assay: Induction of cytoplasmic membrane depolarization in Escherichia coli ATCC 25922 assessed as fluorescence intensity at 2 uM up to 3000 secs by DiSC3-5 dye-based fluorescence spectrophotometric method
How it was run: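 Mid-log E. coli ATCC 25922 (OD600 0.05) loaded with 0.4 μM DiSC3-5 and 100 mM K+ in 5 mM HEPES pH 7.4 with 20 mM glucose until fluorescence stabilized. Peptide added in a 1-cm cuvette and fluorescence (ex 622, em 670 nm) recorded 0–3000 s. Triplicate, three biological replicates.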

Escherichia coli [2] = assay: Bactericidal activity against Escherichia coli ATCC 25922 assessed as reduction in bacterial growth at MBC by time-kill assay; format: functional, organism-based
How it was run: (§1)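 Time-kill assay. E. coli ATCC 25922, S. aureus ATCC 29213 or C. albicans cgmcc 2.2086 at a final 0.5-1×10^5 CFU mL-1 treated at 1×MBC/MFC. Aliquots collected at different times to calculate survival, with an untreated control. Mean of three independent experiments, each with three technical replicates.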

Lipid bilayer [3] = assay: Induction of membrane disruption in PC/CL large unilamellar vesicles assessed as calcein-entrapped liposome leakage at 1 uM after 15 mins by spectrofluorophotometric assay relative to control; conditions: artificial membrane, 0.25 h
Lipid bilayer [4] = assay: Induction of membrane disruption in PG/CL/PE large unilamellar vesicles assessed as calcein-entrapped liposome leakage at 1 to 64 uM after 15 mins by spectrofluorophotometric assay
How it was run: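 Calcein-loaded LUVs (PG/CL/PE 2:1:7 w/w/w, E. coli membrane mimic), extruded through 100-nm filters, free dye removed on Sephadex G-50. Lipid (100 μM) incubated 15 min with peptide (1–64 μM). Calcein release read at ex 490/em 520 nm and normalised to Triton X-100. Triplicate, three biological replicates.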

Staphylococcus aureus [5] = assay: Bactericidal activity against Staphylococcus aureus ATCC 29213 assessed as reduction in bacterial growth at MBC by time-kill assay; format: functional, organism-based; how it was run: as §1
Escherichia coli [6] = assay: Bactericidal activity against Escherichia coli ATCC 25922 assessed as reduction in bacterial growth at MBC measured within 30 mins by time-kill assay relative to control; format: functional; parameters: scale not given: the % may be the effect or the level left
How it was run: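 Time-kill assay. Cells at a final 0.5–1 × 10^5 CFU mL−1 were exposed to peptide at 1×MBC. Aliquots were removed at different times to calculate the survival rate against an untreated control. Mean of three independent experiments, each with three technical replicates.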

Staphylococcus aureus [7] = assay: Drug uptake in plasma membrane of Staphylococcus aureus ATCC 29213 at MBC measured after 30 mins using FITC-labeled compound by microscopic analysis; format: ADME, organism-based; conditions: in vivo, 0.5 h
How it was run: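 E. coli ATCC 25922 or S. aureus ATCC 29213 (OD600 0.2) incubated with FITC-labeled peptide at 1×MBC, 37 °C, 30 min. Cells washed, resuspended with PI (10 μg/mL) in PBS, smeared and imaged by superresolution microscopy using 488 and 535 nm filters for FITC and PI. Peptide-free cells served as controls. Three independent scans.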

Escherichia coli [8] = assay: Induction of morphological changes in Escherichia coli ATCC 25922 assessed as separation between outer membrane and cytoplasmic membrane at MBD measured after 1 hr by transmission electron microscopic analysis; format: functional, organism-based
Escherichia coli [9] = assay: Induction of morphological changes in Escherichia coli ATCC 25922 assessed as membrane blebbing at MBD measured after 1 hr by scanning electron microscopic analysis; format: functional, organism-based
Escherichia coli [10] = assay: Induction of morphological changes in Escherichia coli ATCC 25922 assessed as cell content leakage at MBD measured after 1 hr by scanning electron microscopic analysis; format: functional, organism-based
Staphylococcus aureus [11] = assay: Induction of morphological changes in Staphylococcus aureus ATCC 29213 assessed as membrane creping at MBD measured after 1 hr by atomic force microscopic analysis; format: functional, organism-based
Candida albicans [12] = assay: Antifungal activity against Candida albicans cgmcc2.2086 infected in C57BL/6 mouse model of keratitis assessed as reduction in fungal colonies in eyeballs at 5 mg/ml administered as topical eye drop every 5 mins for first 4 hrs and every 30 mins for next 7 hrs measured post-last dose by agar plate method relative to control; format: functional; parameters: scale not given: the % may be the effect or the level left
Staphylococcus aureus [13] = assay: Induction of morphological changes in Staphylococcus aureus ATCC 29213 assessed as cytoplasmic leakage at MBD measured after 1 hr by transmission electron microscopic analysis; format: functional, organism-based
Lipid bilayer [14] = assay: Induction of membrane disruption in PG/CL/PE large unilamellar vesicles assessed as calcein-entrapped liposome leakage at 8 uM after 15 mins by spectrofluorophotometric assay relative to control
How it was run: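 Calcein (70 mM)-loaded LUVs of PG/CL/PE (2:1:7 w/w/w, E. coli membrane mimic), made by freeze-thaw and 100-nm extrusion, free dye removed on Sephadex G-50. LUVs (100 μM) exposed to peptide (1–64 μM) for 15 min. Leakage read at ex 490/em 520 nm: liposomes alone are background, Triton X-100 is 100%. Independent triplicates.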

Staphylococcus aureus [15] = assay: Antibacterial activity against Staphylococcus aureus ATCC 29213 assessed as ratio of MIC95 in presence of CaCl2 to in absence of CaCl2; format: functional
How it was run: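 S. aureus ATCC 29213, mid-log, (0.5–1) × 10^5 CFU/mL final in MHB, with or without 2 mM CaCl2 (final). Peptide serially diluted in 0.2% BSA and mixed 1:1 with cells, 24 h at 37 °C. MIC is the lowest concentration inhibiting 95% of growth by A492. Three independent experiments, each with three technical replicates.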

Staphylococcus aureus [16] = assay: Induction of morphological changes in Staphylococcus aureus ATCC 29213 assessed as tiny hole formation at MBD measured after 1 hr by transmission electron microscopic analysis; format: functional, organism-based
Escherichia coli [17] = assay: Induction of morphological changes in Escherichia coli ATCC 25922 assessed as cell content leakage at MBD measured after 1 hr by transmission electron microscopic analysis; format: functional, organism-based
Candida albicans [18] = assay: Fungicidal activity against Candida albicans cgmcc2.2086 assessed as reduction in bacterial growth at MFC measured within 3 mins by time-kill assay relative to control; format: functional; parameters: scale not given: the % may be the effect or the level left
How it was run: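 Time-kill: cells at a final 0.5–1×10^5 CFU/mL were exposed to peptide at 1×MBC/MFC. Aliquots were removed at intervals to count survivors against an untreated control. Means of three independent experiments, each with three technical replicates.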

Pseudomonas aeruginosa = assay: Antibacterial activity against melittin-resistant Pseudomonas aeruginosa ATCC 27853 measured after 24 hrs; format: functional, organism-based
Staphylococcus aureus [19] = assay: Induction of morphological changes in Staphylococcus aureus ATCC 29213 assessed as sparse distribution of cytoplasm at MBD measured after 1 hr by transmission electron microscopic analysis; format: functional, organism-based
Escherichia coli [20] = assay: Induction of morphological changes in Escherichia coli ATCC 25922 assessed as membrane creping at MBD measured after 1 hr by scanning electron microscopic analysis; format: functional, organism-based
[21] = Conformational stability in 50% trifluoro-ethyl alcohol assessed as alpha-helical structural propensity at 35 uM by CD spectra analysis; format: physicochemical
How it was run: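 CD spectra from 190 to 250 nm of peptide at 35 μM in 10 mM PBS, 30 mM SDS micelles or 50% TFE, recorded in a 1.0-mm quartz cell. Ellipticity was converted to mean residue ellipticity. Three independent scans, each averaged over more than 3 runs.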

For CC[C@H](C)[C@H](NC(=O)CN)C(=O)NCC(=O)N[C@@H](C)C(=O)N[C@H](C(=O)N[C@@H](CC(C)C)C(=O)N[C@@H](CCCCN)C(=O)N[C@H](C(=O)N[C@@H](CC(C)C)C(=O)N[C@H](C(=O)N[C@H](C(=O)NCC(=O)N[C@@H](CC(C)C)C(=O)N1CCC[C@H]1C(=O)N[C@@H](C)C(=O)N[C@@H](CC(C)C)C(=O)N[C@H](C(=O)N[C@@H](CO)C(=O)N[C@@H](Cc1c[nH]c2ccccc12)C(=O)N[C@H](C(=O)N[C@@H](CCCCN)C(=O)N[C@@H](CCCNC(=N)N)C(=O)N[C@@H](CCCCN)C(=O)N[C@@H](CCCNC(=N)N)C(=O)N[C@@H](CCC(N)=O)C(=O)N[C@@H](CCC(N)=O)C(N)=O)[C@@H](C)CC)[C@@H](C)CC)[C@@H](C)O)[C@@H](C)O)C(C)C)C(C)C [MELITTIN], the Flu intensity (Escherichia coli [1]) was 4000 a.u, the Activity (Escherichia coli [2]) was “Active” and the Activity (Lipid bilayer [3]) was over 85%. The Activity (Lipid bilayer [4]) was “Active” and the Activity (Staphylococcus aureus [5]) was “Active”.

In the case of H-AARIILRWRFR-NH2, the Activity (Escherichia coli [6]) is reported as 99.99%, the Drug uptake (Staphylococcus aureus [7]) is reported as “Active” and the Activity (Escherichia coli [8]) is reported as “Active”. The Activity (Escherichia coli [9]) was “Active”, the Activity (Escherichia coli [10]) was “Active” and the Activity (Staphylococcus aureus [11]) was “Active”. The Activity (Candida albicans [12]) was “<=80%”, the Activity (Staphylococcus aureus [13]) was “Active” and the Activity (Lipid bilayer [14]) was over 40%. The Ratio (Staphylococcus aureus [15]) was 4, the Activity (Staphylococcus aureus [16]) was “Active” and the Activity (Escherichia coli [17]) was “Active”. The Activity (Candida albicans [18]) was 99.99%, the Activity (Pseudomonas aeruginosa) was “Active” and the Activity (Staphylococcus aureus [19]) was “Active”. The Activity (Escherichia coli [20]) was “Active”.

With H-AARRILRWIFR-NH2 the Stability [21] was “Stable”.
